Laboratory results: PMC9065697 (RSC Advances, 2019)
Peptide text beside a SMILES is read from it. * marks the point of attachment. X1 = O=C(c1ccc(Oc2ccc3c4nc5nc(nc6[nH]c(nc7nc(nc([nH]4)c3c2)-c2ccccc2-7)c2ccccc62)-c2ccccc2-5)cc1)*

Tests used:
[1] = reference standard in DMF; cited from earlier work
[2] = reference standard in DMF; cited from earlier work; remark: listed apart in the source
[3] = In vivo biodistribution by near-infrared fluorescence imaging; design: species or system mouse; details: mouse, in vivo, iv, 20 nmol
In short: (§1)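 Female Balb/c nude mice (20–25 g) carried subcutaneous HT29 tumours on the back (about 1 × 10^7 cells in HBSS) grown to 60–100 mm3. They received 20 nmol test compound in water with 1% DMSO by tail-vein injection. NIR imaging (ex 680 nm, em ≥700 nm) ran from pre-dose to 48 h. At 48 h, tumour, heart, lung, spleen, kidney and liver were assayed for fluorescence per unit area and reported as tumour/organ ratio. Data are mean ± SD, n = 4.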

[4] = tested on: HT29 tumour-bearing nude mice; test: as above; design: species or system mouse; details: 20 nmol intravenous; for Fluorescence intensity in the tumour area over time: imaged over 48 h, four mice per conjugate
In short: as §1

HT29 cells [5] = test: Annexin V-GFP/PI costaining assay; assay type: cell-based, human; details: 0.5 μM for 10 min
[6] = tested on: HT29 human colorectal adenocarcinoma cells; test: Cellular uptake by confocal fluorescence microscopy; assay type: cell-based; details: 2 μM for 10 min at 37 °C, then 6 h in drug-free medium at 4 °C
In short: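 HT29 cells (about 2 × 10^5, RPMI with 10% FBS) were seeded on confocal dishes and left overnight at 37 °C, 5% CO2. They were exposed to 2 μM test compound for 10 min at 37 °C, washed three times with PBS, then held in drug-free medium for 6 h at 4 °C or 37 °C. Bright-field and fluorescence images were taken by confocal microscopy.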

HT29 cells [7] = test: Photocytotoxicity, MTT assay; assay type: cell-based, human; details: absence of light, both incubation conditions
In short: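 HT29 cells (1 × 10^4 per well) were plated overnight. A DMSO stock of test compound was diluted in medium and applied for 10 min at 37 °C. Cells were rinsed with PBS, refed, and held 0 or 6 h with no red-light illumination. MTT (3 mg mL−1 in PBS) was added for 4 h, DMSO added, and A490 read. Viability is relative to compound-free control wells, averaged over 4 data points.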

[8] = Solubility and aggregation state; assay type: physicochemical; details: 2 μM in DMF and in PBS with 0.01% Tween 80 (v/v); intense, sharp Q band at 672 nm (DMF) or 680 nm (PBS); UV-Vis
[9] = tested on: A431 human epidermoid carcinoma cells; details: read-out: IC50 (photocytotoxicity); cited from earlier work

[Zn+2].c1ccc2c(c1)-c1nc-2nc2[n-]c(nc3nc([n-]c4nc(n1)-c1ccccc1-4)-c1ccccc1-3)c1ccccc21 [ZnPc, zinc(II) phthalocyanine]
Singlet oxygen quantum yield ΦΔ [1]: 0.56
Fluorescence quantum yield ΦF [2]: 0.28

N=C(N)NCCC[C@H](NC(=O)[C@@H](N)CCC(N)=O)C(=O)N[C@@H](Cc1c[nH]cn1)C(=O)N[C@@H](CCCCN)C(=O)N1CCC[C@H]1C(=O)N[C@@H](CCCNC(=N)N)C(=O)N[C@@H](CCC(=O)O)C(=O)NCC(=O)NCC(=O)NCC(=O)NCC(=O)N[C@@H](CO)C(=O)N[C@@H](CCCCNC(=O)c1ccc(Oc2ccc3c4nc5nc(nc6[nH]c(nc7nc(nc([nH]4)c3c2)-c2ccccc2-7)c2ccccc62)-c2ccccc2-5)cc1)C(N)=O [compound 4] (H-QRHKPREGGGGSK(X1)-NH2)
tissue to tissue ratio at 48 h [3]: < 1
Fluorescence intensity in the tumour area over time [4]: increased along with time
Cell-death pathway, PDT effect on the cell membrane (HT29 cells [5]; irradiated immediately (λ > 610 nm, 18 mW cm^-2, 20 min)): cell necrosis
Cell-death pathway, PDT effect after internalisation (HT29 cells [5]; then 6 h post-incubation before irradiation (λ > 610 nm, 18 mW cm^-2, 20 min)): mainly through apoptosis
Internalisation on post-incubation at 4 °C [6]: internalisation was not significant
Dark toxicity (HT29 cells [7]): did not show significant dark toxicity
Solubility and aggregation state from the Q band [8]: soluble and remained non-aggregated in both media

EPRQRHKGGGGSK [compound 5]
Tumour selectivity (tumour/organ ratio) compared with conjugate 4 ([4]; ex vivo at 48 h, four mice): consistently lower for all the organs
Fluorescence intensity in the tumour area over time [4]: remained weak throughout the period

GYHWYGYTPQNVI [GE11 conjugate]
IC50 [9]: 14 µM
